Hits are enriched below; roughly 10% of the tested compounds scored in any of these assays.
PMI activator = activators of human PMI, primary screen, biochemical, fluorescence intensity, near-Km mannose 6-phosphate. Mannose-6-phosphate isomerase (Homo sapiens), P34949. purified human PMI, coupled resazurin fluorescence, 20 min; hits give high values; 1 = vehicle control, 0 substrate-free wells. activation factor at 20 µM. 190,000 compounds, 0.005% hits;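 active = activation factor of 2 or more at 20 µM, relative to plate controls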
Target sequence (P34949 whole entry, looked up): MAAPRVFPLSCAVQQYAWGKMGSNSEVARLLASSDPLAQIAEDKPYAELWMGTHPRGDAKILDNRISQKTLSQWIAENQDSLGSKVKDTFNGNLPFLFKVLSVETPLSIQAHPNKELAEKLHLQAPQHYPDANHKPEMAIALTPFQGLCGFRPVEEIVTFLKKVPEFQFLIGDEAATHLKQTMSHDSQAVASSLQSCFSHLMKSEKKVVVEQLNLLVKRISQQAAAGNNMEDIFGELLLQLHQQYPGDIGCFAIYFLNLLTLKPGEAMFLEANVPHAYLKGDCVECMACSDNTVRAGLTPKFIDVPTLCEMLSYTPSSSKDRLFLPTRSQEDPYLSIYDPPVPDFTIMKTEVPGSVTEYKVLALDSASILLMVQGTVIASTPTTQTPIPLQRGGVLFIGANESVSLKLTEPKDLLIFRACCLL
Lmaj promast = Leishmania major promastigote growth inhibition, primary screen. Leishmania major promastigotes, resazurin fluorescence viability. AID 1063, 2008. inhibition, % at 10 µM. 200,000 compounds, 9% hits; in the data active = inhibition above about 50%;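 also: promastigotes grown with compound for 44 hours at 28 °C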
PMI act hi M6P = human PMI activators, high substrate, primary screen, biochemical, fluorescence intensity, near-saturating mannose 6-phosphate; Mannose-6-phosphate isomerase (Homo sapiens), P34949; coupled PMI enzyme assay, resazurin fluorescence, 20 min; hits give high values; 1 = untreated enzyme, 0 = substrate-free blank; activation factor at 20 µM; 190,000 compounds, 0.34% hits; AID 1216, 2008;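 active = activation factor of 2 or more at 20 µM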
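Test system: human phosphomannose isomerase with PGI, G6PDH, diaphorase coupling enzymes; Amount: PMI at 15 ng/mL final; Reagent: Mannose-6-phosphate 1.0 mM (near-saturating) plus 0.22 mM NADP+; Timing: 20 min, room temperature; Technique: resorufin fluorescence at Ex 544/Em 590 nm; Dosing: 20 µM single dose.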
Diaphorase act = compounds boosting diaphorase resazurin reduction – biochemical, uHTS, resorufin fluorescence, counter-screen for diaphorase-coupled primary assays, primary screen. Diaphorase/resazurin coupled assay, 16 min; hits give high values; 1 = vehicle wells, 0 = NADH-free wells. AID 1229, 2008. activation factor at 20 µM. 190,000 compounds, 0.005% hits;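 active = diaphorase activity raised at least twofold by the compound at 20 µM; inactive = activation factor below 2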
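Assay system: bacterial diaphorase enzyme (C. kluyveri) / Input: enzyme 0.07 U/mL final / Medium: 50 mM HEPES pH 7.4 with 4.542 mM MgCl2, 0.005% Tween 20 / Doses: single compound dose of 20 µM, 1% DMSO final / Incubation: 16 min enzyme reaction, ambient temperature / Signal: fluorescence, excitation 544 nm and emission 590 nm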
WT yeast gro inh = growth inhibition of WT strain, primary screen, mitochondrial fusion inhibitor project, WT and mutant strains, chemical genetic | mitochondrial fusion phenotypic screen | inhibition, % at 10 µM | 190,000 compounds, 2.1% hits | AID 1362, 2008; in the data active = inhibition above about 58%; tested in S. cerevisiae
An asterisk follows results filed as active; · = no result shown.

SMILES	PMI activator	Lmaj promast	PMI act hi M6P	Diaphorase act	WT yeast gro inh
CCOC(=O)N1CCC(NC2CCCCCCC2)CC1	1	94*	0.9	1	-2
COc1ccc(CCNC(=S)Nc2ccc(OC)cc2)cc1	1	-2	0.7	0.9	7
NS(=O)(=O)c1ccc(N2N=C(c3ccccc3)CC2c2ccccc2)cc1 (stereo not given)	0.8	0	0.9	0.8	72*
NC(=O)c1ccc(Oc2cccc3cccnc23)c([N+](=O)[O-])c1	0.9	3	0.5	0.9	4
COc1cc2cc3c(N)c(C(=O)NCc4ccco4)sc3nc2cc1OC	1.3	81*	1.1	0.7	4
Cc1ccn(CCC(=O)N2CCCC(CCC(=O)N3CCN(c4ccccn4)CC3)C2)n1 (stereo not given)	1	-4	1	0.9	-18
O=C(Oc1c(Cl)cc(Cl)c2cccnc12)c1cccs1	1	17	1	0.8	60*
Brc1ccccc1OCCOCCOc1cccc2cccnc12	0.9	2	1	0.8	-3
Cc1ccc(CNc2ccc3c(c2)OCO3)c(C)c1	1.2	99*	1.4	0.7	12
CC1CN(CCOc2ccccc2-c2ccccc2)CC(C)O1 (stereo not given)	1.1	7	1	0.9	-21
Cn1c(=O)n(Cc2ccccc2)c(=O)c2c1nc1n2CCCN1Cc1ccccc1	1	-5	1	1	-13
O=C(CN(c1ccc(F)cc1)S(=O)(=O)c1ccc2c(c1)OCCO2)NCc1ccccc1	1	96*	1	0.9	1
CCN1C/C(=C\c2cccc([N+](=O)[O-])c2)C(=O)/C(=C/c2cccc([N+](=O)[O-])c2)C1	1	100*	1	1	65*
Cc1nc(-n2[nH]c3c(c2=O)CCCC3)[nH]c(=O)c1Cc1ccccc1	0.9	96*	0.8	0.8	14
CCOc1ccccc1NC(=O)C(OC(=O)c1ccccc1O)c1ccccc1 (stereo not given)	0.9	6	1	0.8	21
Cc1c(/C(O)=C2/C(=O)C(=O)N(CCN3CCOCC3)C2c2ccccn2)cnn1-c1ccccc1 (stereo not given)	1.4	-5	1.1	0.9	1
CC(=O)N(CCCc1ccc(C(C)(C)C)cc1)CCCN(C)C	1	99*	1	1	6
COc1ccc(NCc2ccc3c(c2)OCO3)cc1Cl	0.8	84*	0.8	0.8	-3
Cc1ccc(Nc2nc(N/N=C/c3c[nH]c4ccccc34)nc(N3CCOCC3)n2)cc1	0.8	54*	1	1	38
CC(Oc1ccc(Cl)cc1)C(=O)N/N=C/c1ccsc1 (stereo not given)	1	-3	0.9	0.8	7
COc1cc(C#CC#CCN2CCCCC2)ccc1O	1	86*	0.9	0.9	1
CCC(=O)Nc1ccc(/C(C)=N/NC(=O)c2c(-c3ccccc3Cl)noc2C)cc1	1	96*	1	0.9	1
Cc1cc(/C([O-])=C(/C(=S)Nc2ccc(F)cc2)[n+]2ccccc2)c(C)n1Cc1ccccc1Cl	1	4	0.6	0.7	-1
O=C(CCC(=O)OCC(=O)c1ccc([N+](=O)[O-])cc1)NC1CCCCC1	1.1	77*	1	1	-16
O=c1[nH]c2ccc(Cl)cc2c(-c2ccccc2)c1N1CCOCC1	0.9	1	0.9	0.9	11
SMILES	PMI activator	Lmaj promast	PMI act hi M6P	Diaphorase act	WT yeast gro inh
CC(C)Cc1cc(C(=O)N2CCN(C(c3ccccc3)c3ccccc3)CC2)no1	0.9	-3	0.9	0.8	59*
CC1CN(S(=O)(=O)c2ccc(C(=O)Nc3nnc(-c4ccc5c(c4)CCCC5)o3)cc2)CC(C)O1 (stereo not given)	1.3	99*	1.2	1.1	10
Cc1ccc(Sc2ncccc2C(=O)O)cc1C	1	59*	1	1	-14
CCN(CC)S(=O)(=O)c1ccc(N2CCCC2)c(C(=O)Nc2ccc(OC)c(Cl)c2)c1	0.8	91*	0.9	0.8	-12
Cc1cc2cc(CCNC(=O)c3cccs3)c(=O)[nH]c2cc1C	1	5	1	0.8	6
Cc1ccc2c(c1)N(CC(=O)N1CCCCC1c1cccnc1)C(=O)CO2 (stereo not given)	1	77*	1	0.9	-10
CCOc1ccc2ccccc2c1/C=N/NC(=O)CC1(C)OCCCO1	1	-7	1	1	4
COc1cccc2cc(S(=O)(=O)c3ccccc3)c(=Nc3ccc4c(c3)OCCO4)oc12	1	92*	1.1	0.9	0
CCCOc1ccc(NC(=O)CC2C(=O)N(CC)C(=S)N2Cc2cccs2)cc1 (stereo not given)	0.8	25	0.8	0.8	·
COc1ccc(C(=O)C2CCCN(Cc3ccc4nonc4c3)C2)c(OC)c1 (stereo not given)	0.9	88*	1.1	1	12
CC(C(=O)N1CCN(Cc2ccc3c(c2)OCO3)CC1)c1ccc([N+](=O)[O-])cc1 (stereo not given)	1	80*	0.9	1	-2
O=C(COC(=O)c1c2c(nc3ccccc13)CCN(Cc1ccccc1)C2)Nc1c(F)cccc1F	1.3	11	2*	0.8	-6
COc1ccc(C(C(=O)NC2CCCCC2)N(C(=O)c2ccccn2)c2cccnc2)cc1 (stereo not given)	·	-3	·	·	-13
Cc1cc(NC(=O)CN(C)C)c([N+](=O)[O-])cc1C	1	-8	1.1	1.1	-12
Cc1cccc(Nc2nc3c(S(=O)(=O)c4ccccc4)nnn3c3ccccc23)c1	1	50*	1	0.9	6
Cc1cccc2cc(CN(C(=S)NCC(C)C)C3CCCC3)c(=O)[nH]c12	0.9	65*	0.9	0.8	6
CCCC(=O)Nc1nc(C)c(-c2csc(Nc3ccccc3OC)n2)s1	0.7	59*	0.8	0.8	10
S=C(NCCc1ccccc1)Nc1ccc(Br)cc1	0.8	15	0.8	0.7	44
NCCNc1cc(N2CCCC2)ccc1[N+](=O)[O-]	0.9	5	0.8	0.9	-14

Source: PubChem BioAssay
